Results taken from paper PMC9324959 (Angewandte Chemie (International Ed. in English), 2022).

Key:
HeLa cells = assay: Cytotoxicity assay; assay type: cell-based; conditions: under the conditions used
Outline: (§1)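 Where cells were clearly affected but the curve could not be fitted, the value was flagged. "n/a" marks no effect under the conditions tested.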

Cytotoxicity assay = assay type: cell-based; conditions: human, HeLa cells
Outline: as §1

SMILES	cytotoxicity (in words) (HeLa cells)	IC50 at 72 h (Cytotoxicity assay) [µM]
CC(=O)Nc1ccc(-c2csc(NC(=O)c3ccccc3)n2)cc1 [Compound 6]	not cytotoxic	
CC(=O)Nc1ccc(-c2csc(Nc3cccc(O)c3)n2)cc1 [Compound 21]		50
COc1cccc(Nc2nc(-c3ccc(NC(C)=O)cc3)cs2)c1 [Compound 22]		43
CC(=O)Nc1ccc(-c2csc(Nc3cccc(Cl)c3)n2)cc1 [Compound 20]		19
CC(=O)Nc1ccc(-c2csc(Nc3ccccc3C(F)(F)F)n2)cc1 [Compound 17]		71
CC(=O)Nc1ccc(-c2csc(Nc3ccccc3F)n2)cc1 [Compound 8]		> 80
CC(=O)Nc1ccc(-c2csc(Nc3ccccc3)n2)cc1 [Compound 4]		48
CC(=O)Nc1ccc(-c2csc(Nc3cccc(C)c3)n2)cc1 [Compound 15]		37
CC(=O)Nc1ccc(-c2csc(Nc3ccc(C(F)(F)F)cc3)n2)cc1 [Compound 19]	abrogated activity	
CC(C)C(=O)Nc1ccc(-c2csc(Nc3cccc(F)c3)n2)cc1 [Compound 12]		34
O=C(Nc1ccc(-c2csc(Nc3cccc(F)c3)n2)cc1)C1CC1 [Compound 13]		38
CC(=O)Nc1ccc(-c2csc(Nc3ccccc3C)n2)cc1 [Compound 14]		59
CCC(=O)Nc1ccc(-c2csc(Nc3cccc(F)c3)n2)cc1 [Compound 11, N-[4-[2-(3-fluoroanilino)thiazol-4-yl]phenyl]propanamide]		38
CC(=O)Nc1ccc(-c2csc(Nc3ccc(F)cc3)n2)cc1 [Compound 10]		> 80
